NPY-Y1 PAM-ag: human NPY-Y1 potentiation or agonism, primary screen; P25929; NPY-Y1 expressing cells, potentiator/agonist activation; activation, % at 3.6 µM; 0.37% of 220,000 active; AID 1304; in the data active = activation above about 33%, passing the limit was not always enough;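 note: cells stimulated with NPY at EC10 then isoproterenol at EC100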
Target sequence (P25929 whole entry, looked up): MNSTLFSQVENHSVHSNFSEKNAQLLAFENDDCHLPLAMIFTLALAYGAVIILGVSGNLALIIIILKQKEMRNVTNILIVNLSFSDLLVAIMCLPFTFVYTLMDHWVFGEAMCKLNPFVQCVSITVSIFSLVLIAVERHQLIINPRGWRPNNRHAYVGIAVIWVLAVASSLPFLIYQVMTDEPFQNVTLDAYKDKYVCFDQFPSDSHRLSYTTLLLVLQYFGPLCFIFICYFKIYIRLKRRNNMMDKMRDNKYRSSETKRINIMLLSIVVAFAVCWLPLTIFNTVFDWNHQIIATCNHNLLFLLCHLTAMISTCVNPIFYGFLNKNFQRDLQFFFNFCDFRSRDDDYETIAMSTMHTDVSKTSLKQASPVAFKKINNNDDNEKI
NPY Y1 blocker: NPY-Y1 (human) receptor antagonism | P25929 | HEK293-CNG Y1 cells, membrane potential fluorescence; NPY at EC95, then isoproterenol | inhibition, % at 3.6 µM | 1% of 200,000 active | AID 1040;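 active = inhibition above the campaign mean inhibition of all tested compounds plus 3 SD, cut at about 20% in these data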
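Assay system: HEK293 cells with Y1 receptor plus CNG channel | Probe or stimulus: NPY (25 nM), isoproterenol (1 µM), Ro 20-1724 (25 µM) | Timing: Compound incubation 1 h at room temperature, readout 45 min post-stimulation | Measured by: Membrane-potential fluorescent dye readout | Benchmarks: High control isoproterenol alone, low control NPY with isoproterenol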
S1P4 antag: antagonists of human S1P4 receptor | O95977 | S1P4-expressing cells, antagonist mode, reporter read-out | inhibition, % at 4.98 µM | 0.26% of 220,000 active; in the data active = inhibition above about 29%
S1P4 agonist: activates the human S1P4 receptor; 0.35% of 220,000 active; activation, % at 4.98 µM; O95977; S1P4-expressing cell line, agonist reporter assay; in the data active = activation above about 11%
NPY-Y2 PAM-ag: potentiators or agonists of human neuropeptide Y receptor Y2; P49146; AID 1359; activation, % at 3.6 µM; cells expressing NPY-Y2, potentiator/agonist read-out; 0.45% of 220,000 active; in the data active = activation above about 27%;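 note: cells stimulated with NPY near EC25 plus isoproterenol at EC100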
NPY Y2 blocker: blocks the human neuropeptide Y Y2 receptor | P49146 | NPY-Y2 expressing cells, antagonist mode | inhibition, % at 2.7 µM | 0.99% of 140,000 active; in the data active = inhibition above about 17%
S1P4 antag cf: confirmation of human S1P4 receptor antagonists. S1P4-expressing cell line, antagonist mode, reporter read-out. 71% of 520 active. inhibition, % at 4.98 µM. shares compounds with S1P4 antag; in the data active = inhibition above about 30%
S1P1 antag: human S1P1 antagonism as S1P4 antagonist counter-screen; inhibition, % at 4.98 µM; AID 1564; shares compounds with S1P4 antag; 37% of 520 active; cell-based S1P1 antagonist counterscreen, inhibition; in the data active = inhibition above about 40%;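 note: receptor stimulated with S1P near its EC80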
Hits are given with their value; n = inactive; x = no result shown. Only some compounds are listed: those with a hit (about 2.4% of all), similar ones and a draw of the others.

SMILES	NPY-Y1 PAM-ag	NPY Y1 blocker	S1P4 antag	S1P4 agonist	NPY-Y2 PAM-ag	NPY Y2 blocker	S1P4 antag cf	S1P1 antag
CCC(=O)Oc1ccc2c(c1)O/C(=C\c1ccco1)C2=O	n	x	29	n	n	x	37	n
Oc1ccc2ccccc2c1N=Nc1ccccn1	n	n	50	n	n	n	78	83
CC1=C(C(=O)Nc2ccc([N+](=O)[O-])cc2)C(c2cccc(C(F)(F)F)c2)NC(=S)N1c1ccccc1 (centres undefined)	n	n	31	n	n	n	33	n
Cc1ccccc1OCC(O)CN1CCN(c2ccc(Cl)cc2)CC1 (centres undefined)	n	x	n	n	n	x	x	x
COc1ccc(N(C(=O)/C=C/c2ccc(OC)c(OC)c2)C2=CC3CCC(C2)N3C)cc1 (centres undefined)	n	n	n	n	n	x	x	x
COc1ccc(C=C(c2nc3ccccc3s2)c2nc3ccccc3s2)cc1O	n	n	29	n	n	n	58	n
COc1ccc(C(=O)Nc2cccnc2)cc1S(=O)(=O)N1CCOCC1	n	n	n	n	n	n	x	x
CC/C(=N\NC(=O)c1cc(C)nc2ccccc12)c1ccc(C)s1	n	n	n	n	n	n	x	x
C=CCN(CC=C)CC(O)Cn1c2ccccc2c2ccccc21 (centres undefined)	n	n	n	n	n	n	x	x
Cc1cc(S(=O)(=O)N2CCN(c3ccccc3C)CC2)ccc1F	n	n	n	n	n	n	x	x
O=[N+]([O-])c1ccccc1C1Nc2cccc3cccc(c23)N1	n	n	59.4	n	n	n	n	n
CS(=O)(=O)c1nc(-c2ccc(F)cc2)cc(C(F)(F)F)n1	n	n	70.1	n	n	x	116.9	n
O=C(c1ccccc1)c1ccccc1N1C(=O)C=CC1=O	n	x	38	n	n	x	104	n
CC[C@@H](C)[C@H](NC(=O)OC(C)(C)C)c1nnc(S(=O)(=O)Cc2cc(C)ccc2C)o1	n	n	57.3	n	n	n	105.2	n
Cc1c(/C=C/C(=O)c2ccccc2)cnn1C	n	n	n	n	n	n	x	x
COC(=O)CCS(=O)(=O)c1nc(-c2ccccc2)cc(C(F)(F)F)n1	n	n	60	n	n	n	113	n
Cc1cc(Nc2ccccc2)nc2cc(O)ccc12	n	n	91.8	n	n	n	81.2	41.1
Cc1cccc(C)c1NC(=O)c1ccc(-c2ccc(Cl)cc2Cl)o1	n	n	95.7	n	n	n	110.7	n
COc1ccc(-c2csc(NC(=O)COc3ccc(N(C)S(=O)(=O)c4ccc(C)cc4)cc3)n2)cc1	n	n	n	n	n	n	x	x
CSc1ccc(S(=O)(=O)N(CC(=O)NN=C2CCN(C)CC2)c2ccc(C)cc2)cc1	n	n	n	n	n	x	x	x
CC(=O)c1c(C(C)=O)c(C)n(Cc2ccccc2)c1C	n	n	n	n	n	n	x	x
O=C(O)C(Cc1c[nH]c2ccccc12)N1C(=O)c2ccccc2C1=O (centres undefined)	n	x	n	n	n	x	x	x
Cc1ccc(OCCn2cnc3ccccc3c2=O)c([N+](=O)[O-])c1	n	n	n	n	n	n	x	x
Cc1ccc(Nc2nc(-c3ccc(S(=O)(=O)N4CCOCC4)cc3)cs2)cc1	n	n	n	n	n	n	x	x
COc1cc([N+](=O)[O-])cc(/C=N/NC(=O)Cn2nccc2C)c1O	n	x	n	n	n	x	x	x
SMILES	NPY-Y1 PAM-ag	NPY Y1 blocker	S1P4 antag	S1P4 agonist	NPY-Y2 PAM-ag	NPY Y2 blocker	S1P4 antag cf	S1P1 antag
CO/N=C(\c1nonc1N)N1CCN(c2ccc([N+](=O)[O-])cc2Cl)CC1	n	n	n	n	n	n	x	x
CCCS(=O)(=O)c1nnnn1-c1cccc(OC)c1	n	n	38	n	n	n	111	n
CCOC(=O)C1=C(C)N=C2SC(C(=O)OC)=CC(=O)N2C1c1ccc(OC)cc1 (centres undefined)	n	n	46	n	n	x	n	n
O=C(OCn1ncc(Br)c(Br)c1=O)c1c(F)cccc1F	n	n	59.5	n	n	n	115.6	n
O=C1CCCC2=C1C(c1ccncc1)c1c(nc(SCc3ccccc3Cl)[nH]c1=O)N2 (centres undefined)	n	n	n	n	n	n	x	x
COC(=O)C1=C(N)Oc2cc(C)[nH]c(=O)c2C1c1ccccc1OC (centres undefined)	n	x	n	n	n	x	x	x
O=C(COc1ccccc1C(=O)NCc1ccncc1)Nc1ccc(Br)cc1	n	n	n	n	n	x	x	x
CC(C)N1CCC2(CC1)Oc1ccc(Br)cc1C1CC(c3cccnc3)=NN12 (centres undefined)	n	x	32	n	n	x	n	n
O=C(Nc1cccc2ccccc12)/C(Cl)=C/c1ccccc1	n	n	61	n	n	n	68	n
COc1cc2c3nnc(-c4ccccc4)c-3cn(Cc3ccccc3F)c2cc1OC	n	n	84	n	n	x	86	128
CCOC(=O)c1cnc(SC2CC(=O)N(c3ccccc3)C2=O)nc1N (centres undefined)	n	n	n	n	n	n	x	x
CCOC(=O)CNC(=O)c1cc(-c2ccccn2)nc2c(C)c(Cl)ccc12	n	n	n	n	n	x	x	x
CCN(CC)S(=O)(=O)c1ccc(OCCNS(C)(=O)=O)cc1	n	n	n	n	n	x	x	x
COc1ccc(CSc2nnc3[nH]c(=O)cc(N)n23)cc1	n	n	n	n	n	x	x	x
O=C(Nc1nc(=O)c2ccccc2s1)c1ccccc1	n	n	36	n	n	n	n	n
CC1=CC(C)(C)Nc2ccc(OC(=O)c3ccco3)cc21	n	n	29.8	n	n	n	56.1	n
CCOC(=O)CS(=O)(=O)c1nc(-c2ccccc2)cc(C(F)(F)F)n1	n	n	98	n	n	n	115	n
COc1ccccc1C(=O)NCC(=O)N/N=C/c1cccc(Cl)c1	n	n	n	n	n	x	x	x
CCN(CC)c1ccc(/C=C/c2cc(-c3ccccc3)c3ccccc3n2)cc1	n	x	46.3	n	n	x	90.7	103.8
CC(=O)Cn1ncc(Br)c(Br)c1=O	n	n	33.5	n	n	x	111.0	50.9
COc1ccc(/C=C/C(=O)c2c(O)c(OC)c3occc3c2OC)cc1	n	n	34	n	n	x	52	n
Cc1c(C=O)c(C=O)c(C)n1Cc1ccccc1	n	n	34.8	n	n	n	41.9	n
COc1ccc(Nc2cc(C)c3ccc(O)cc3n2)cc1	n	x	88.3	n	n	x	64.6	n
Cc1cc2ncn(CCC(=O)NC(C)(C)C)c2cc1C	n	n	n	n	n	x	x	x
CCOC(=O)c1cnc(SC2CC(=O)N(c3ccc(C)cc3)C2=O)nc1N (centres undefined)	n	n	44	n	n	n	n	n
COc1ccc(CCNC(=O)COC(=O)C23CC4CC(CC(Br)(C4)C2)C3)cc1	n	n	n	n	n	n	x	x
CN1Cc2c(N3CCOCC3)nc3sc(C#N)c(N)c3c2CC1(C)C	n	x	n	n	n	x	x	x

Screening data deposited in PubChem by The Scripps Research Institute Molecular Screening Center.
